Source: publication PMC10210236 (ACS Omega, 2023)
Entries after “also recorded” stand apart in the source; their conditions may differ.

Assays:
[1] = tested on: 2008, C13*, and Sk-Mel28 cell lines; assay: Flow cytometric analysis of cell cycle, statement for all three lines; assay type: cell-based, human; settings: 48 h, versus untreated
[2] = Dissolution / intrinsic dissolution rate of pellets in pH 1.2; assay type: physicochemical; settings: neat drug; for pure drug dissolution value: gastric pH 1.2 (0.1 N HCl)
Method in brief: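 Run in 0.1 N HCl, pH 1.2, simulating gastric conditions, in a 500 mL medium over 3 h with sampling from 15 to 180 min. Read-outs were cumulative amount dissolved and intrinsic dissolution rate, quantified separately for each drug component from the salt. Salt batch was scaled up by ethanol drop grinding, with phase purity checked by PXRD profile fitting. Leftover solids were characterized afterwards.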

Sk-Mel28 cells = assay: Flow cytometric analysis of cell cycle; assay type: cell-based, human; settings: 48 h, concentration approx. IC50
2008 cells = assay: Flow cytometric analysis of cell cycle; assay type: cell-based, human; settings: 48 h, concentration approx. IC50
C13* cells = assay: Flow cytometric analysis of cell cycle; assay type: cell-based, human; settings: 48 h, concentration approx. IC50
[3] = Equilibrium solubility / slurry experiment at pH 1.2, phase of residue; assay type: physicochemical; settings: pH 1.2 (0.1 N HCl)
Method in brief: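 Equilibrium slurry of salt or free base in 0.1 N HCl, pH 1.2. Undissolved residue was characterized by DSC, TGA, PXRD profile fitting against the single-crystal structure, FESEM morphology, and FESEM-EDX chloride content to detect phase conversion, such as hydrochloride formation.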

[4] = tested on: ovarian cancer cell lines (A2780, 2008, A2780/CP, C13*); assay: Cytotoxicity screening, ovarian lines taken together; assay type: cell-based; settings: Homo sapiens, read-out: IC50 range in ovarian cancer cell lines
[5] = tested on: BRAF^V600E melanoma cells Sk-Mel28; assay: Cytotoxicity screening; assay type: cell-based; settings: Homo sapiens, SK-MEL-28
Method in brief: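 Sk-Mel28 (human BRAF V600E melanoma) cells treated with test compound across a dose–response range. Survival percentage relative to control was read, and IC50 was taken from the curve. Two separate experiments were each run in duplicate, reported as mean ± SEM.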

[6] = cited from earlier work

With CC(C)(C)c1nc(-c2cccc(NS(=O)(=O)c3c(F)cccc3F)c2F)c(-c2ccnc(N)n2)s1 [DBF, dabrafenib] the “fold increase of hypodiploid cells” value [1] was about 4 fold, the “pure drug dissolution value” [2] was 80 mg cm^–2 min^–1 and the “cumulative drug dissolved, saturation value” ([2]; pH 1.2, 500 mL) was 12.18 mg/L. The “cells in G0G1 phase” value (Sk-Mel28 cells) was 65.11%, the “cells in G2/M phase” value (Sk-Mel28 cells) was 4.53% and the “cells in S phase” value (Sk-Mel28 cells) was 3.95%. The “hypodiploid cells (sub-G1)” value (Sk-Mel28 cells) was 23.46%, the “cells in G0G1 phase” value (2008 cells) was 63.91% and the “cells in G2/M phase” value (2008 cells) was 10.76%. The “cells in S phase” value (2008 cells) was 3.53%, the hypodiploid cells (2008 cells) was 19.32% and the “cells in G0G1 phase” value (C13* cells) was 68.48%. For the same compound, the “cells in G2/M phase” value (C13* cells) was 5.28%, the “cells in S phase” value (C13* cells) was 4.60% and the “hypodiploid cells (sub-G1)” value (C13* cells) was 19.32%.

For CC(C)(C)c1nc(-c2cccc(NS(=O)(=O)c3c(F)cccc3F)c2F)c(-c2ccnc(N)n2)s1.O [DBF·MH], the “solubility of the phase formed at pH 1.2 (in words)” value [3] was “comparatively less soluble; also recorded: very poor”.

For Cc1[nH]c2ccccc2c1CCNCc1ccc(/C=C/C(=O)NO)cc1 [PAN, panobinostat], the “pure drug dissolution value” [2] was 10 mg cm^–2 min^–1, the “cumulative drug dissolved at 15 min” value ([2]; pH 1.2, 500 mL, 15 min) was 4.60 mg/L and the “cumulative drug dissolved at 180 min” value ([2]; pH 1.2, 500 mL, 180 min) was 20.81 mg/L. The IC50 [4] was 4 to 9 nM, the “cells in G0G1 phase” value (Sk-Mel28 cells) was 42.53% and the “cells in G2/M phase” value (Sk-Mel28 cells) was 18.73%. The “cells in S phase” value (Sk-Mel28 cells) was 5.17%, the “hypodiploid cells (sub-G1)” value (Sk-Mel28 cells) was 30.07% and the IC50 [5] was 45.3 ± 12 nM. The “pKa (indole NH)” value [6] was 8.4, the “cells in G0G1 phase” value (2008 cells) was 37.98% and the “cells in G2/M phase” value (2008 cells) was 9.99%. The “cells in S phase” value (2008 cells) was 6.78%, the hypodiploid cells (2008 cells) was 42.32% and the “cells in G0G1 phase” value (C13* cells) was 47.46%. The “cells in G2/M phase” value (C13* cells) was 10.27%, the “cells in S phase” value (C13* cells) was 6.85% and the “hypodiploid cells (sub-G1)” value (C13* cells) was 30.15%.

For Cc1[nH]c2ccccc2c1CCNCc1ccc(/C=C/C(=O)NO)cc1.Cl [PAN·HCl], the “solubility of the phase formed at pH 1.2 (in words)” value [3] was “high solubility”.
